≈ marks a conversion by molar mass, not a printed value.
Experiments:
Candida albicans [1] = assay: Antifungal activity against Candida albicans ATCC 10231 after 48 hrs by broth microdilution technique; format: functional; conditions: ATCC 10231, 48 h
Summary of the method: (§1)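 Yeasts were tested by CLSI broth microdilution in RPMI-1640 buffered to pH 7.0 with MOPS, with compound from 250 down to 0.98 in DMSO stocks. Trays were held at 30 °C in a moist, dark chamber. MIC100, the lowest concentration giving total visual inhibition against the growth control, was read by eye at 48 h.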

Saccharomyces cerevisiae = assay: Antifungal activity against Saccharomyces cerevisiae ATCC 9763 after 48 hrs by broth microdilution technique; format: functional; conditions: ATCC 9763, 48 h; summary of the method: as §1
Cryptococcus neoformans [2] = assay: Antifungal activity against Cryptococcus neoformans ATCC 32264 after 48 hrs by broth microdilution technique; format: functional; conditions: ATCC 32264, 48 h; summary of the method: as §1
Aspergillus fumigatus = assay: Antifungal activity against Aspergillus fumigatus ATCC 26934 after 48 hrs by broth microdilution technique; format: functional; conditions: ATCC 26934, 48 h
Summary of the method: (§2)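 Moulds and dermatophytes were run by CLSI broth microdilution in MOPS-buffered RPMI-1640 at pH 7.0. Aspergillus was incubated at 30 °C and dermatophytes at 28–30 °C, in a moist, dark chamber. MIC100, the lowest concentration with no visible growth, was read visually at a time set by growth of the control fungus.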

Aspergillus flavus = assay: Antifungal activity against Aspergillus flavus ATCC 9170 after 48 hrs by broth microdilution technique; format: functional; conditions: ATCC 9170, 48 h; summary of the method: as §2
Aspergillus niger = assay: Antifungal activity against Aspergillus niger ATCC 9029 after 48 hrs by broth microdilution technique; format: functional; conditions: ATCC 9029, 48 h; summary of the method: as §2
Nannizzia gypsea = assay: Antifungal activity against Microsporum gypseum CCC 115 after 48 hrs by broth microdilution technique; format: functional; conditions: CCC 115, 48 h; summary of the method: as §2
Trichophyton rubrum = assay: Antifungal activity against Trichophyton rubrum CCC 113 after 48 hrs by broth microdilution technique; format: functional; conditions: CCC 113, 48 h
[3] = system: Trichophyton mentagrophytes; assay: Antifungal activity against Trichophyton mentagrophytes ATCC 9972 after 48 hrs by broth microdilution technique; format: functional; conditions: ATCC 9972, 48 h; summary of the method: as §2
Candida albicans [4] = assay: Antifungal activity against Candida albicans CCC 125 after 48 hrs by broth microdilution technique; format: functional; conditions: CCC 125, 48 h
Candida albicans [5] = assay: Antifungal activity against Candida albicans CCC 126 after 48 hrs by broth microdilution technique; format: functional; conditions: CCC 126, 48 h
Candida albicans [6] = assay: Antifungal activity against Candida albicans CCC 127 after 48 hrs by broth microdilution technique; format: functional; conditions: CCC 127, 48 h
Candida albicans [7] = assay: Antifungal activity against Candida albicans CCC 128 after 48 hrs by broth microdilution technique; format: functional; conditions: CCC 128, 48 h
Candida albicans [8] = assay: Antifungal activity against Candida albicans CCC 129 after 48 hrs by broth microdilution technique; format: functional; conditions: CCC 129, 48 h
Candida albicans [9] = assay: Antifungal activity against Candida albicans CCC 130 after 48 hrs by broth microdilution technique; format: functional; conditions: CCC 130, 48 h
Nakaseomyces glabratus = assay: Antifungal activity against Candida glabrata CCC 115 after 48 hrs by broth microdilution technique; format: functional; conditions: CCC 115, 48 h
Candida parapsilosis = assay: Antifungal activity against Candida parapsilosis CCC 124 after 48 hrs by broth microdilution technique; format: functional; conditions: Lodderomyces parapsilosis, CCC 124, 48 h
Pichia kudriavzevii = assay: Antifungal activity against Candida krusei CCC 117 after 48 hrs by broth microdilution technique; format: functional; conditions: CCC 117, 48 h
Candida tropicalis = assay: Antifungal activity against Candida tropicalis CCC 131 after 48 hrs by broth microdilution technique; format: functional; conditions: CCC 131, 48 h
Cryptococcus neoformans [10] = assay: Antifungal activity against Cryptococcus neoformans IM 983040 after 48 hrs by broth microdilution technique; format: functional; conditions: IM 983040, 48 h
Summary of the method: (§3)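 C. neoformans was tested by 96-well RPMI-1640 microdilution, with DMSO-matched growth and sterility control wells. Plates were incubated 48 h at 30 °C in a moist, dark chamber and read at OD405. % inhibition = 100 − (CTW − SCW)/(GCW − SCW), in duplicate. For the clinical isolates, MIC80 and MIC50 are the lowest concentrations giving 80% and 50% inhibition.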

Cryptococcus neoformans [11] = assay: Antifungal activity against Cryptococcus neoformans IM 972724 after 48 hrs by broth microdilution technique; format: functional; conditions: IM 972724, 48 h; summary of the method: as §3
Cryptococcus neoformans [12] = assay: Antifungal activity against Cryptococcus neoformans IM 042074 after 48 hrs by broth microdilution technique; format: functional; conditions: IM 042074, 48 h; summary of the method: as §3
Cryptococcus neoformans [13] = assay: Antifungal activity against Cryptococcus neoformans IM 983036 after 48 hrs by broth microdilution technique; format: functional; conditions: IM 983036, 48 h; summary of the method: as §3
Cryptococcus neoformans [14] = assay: Antifungal activity against Cryptococcus neoformans IM 00319 after 48 hrs by broth microdilution technique; format: functional; conditions: IM 00319, 48 h; summary of the method: as §3
Cryptococcus neoformans [15] = assay: Antifungal activity against Cryptococcus neoformans IM 972751 after 48 hrs by broth microdilution technique; format: functional; conditions: IM 972751, 48 h; summary of the method: as §3
Cryptococcus neoformans [16] = assay: Antifungal activity against Cryptococcus neoformans ATCC 32264 at 31.2 ug/ml after 48 hrs; format: functional; conditions: ATCC 32264, 48 h; summary of the method: as §3
Candida albicans [17] = assay: Antifungal activity against Candida albicans ATCC 10231 at 31.2 ug/ml after 24 hrs; format: functional; conditions: ATCC 10231, 24 h
Summary of the method: (§4)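 C. albicans was grown in 96-well RPMI-1640 broth microdilution with compound wells diluted from DMSO stocks. Growth wells with matched DMSO and sterility wells were included. After 24 h at 30 °C in a moist, dark chamber, OD405 was read. % inhibition = 100 − (CTW − SCW)/(GCW − SCW) OD, done in duplicate.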

Candida albicans [18] = assay: Antifungal activity against Candida albicans ATCC 10231 at 7.8 ug/ml after 24 hrs; format: functional; conditions: ATCC 10231, 24 h; summary of the method: as §4
Candida albicans [19] = assay: Antifungal activity against Candida albicans ATCC 10231 at 15.6 ug/ml after 24 hrs; format: functional; conditions: ATCC 10231, 24 h; summary of the method: as §4
Candida albicans [20] = assay: Antifungal activity against Candida albicans CCC 130 after 24 hrs by broth microdilution technique; conditions: CCC 130, 24 h

C(=C\c1ccc2ccccc2n1)/c1ccncc1
MFC (Candida albicans [1]): 250 mg/L (≈ 1080 µM)
MIC (Candida albicans [1]): 62 mg/L (≈ 267 µM)
MIC50 (Candida albicans [1]): 7.8 mg/L (≈ 33.6 µM)
MIC80 (Candida albicans [1]): 15.6 mg/L (≈ 67.2 µM)
MFC (Saccharomyces cerevisiae): 250 mg/L (≈ 1080 µM)
MIC (Saccharomyces cerevisiae): 62 mg/L (≈ 267 µM)
MFC (Cryptococcus neoformans [2]): 125 mg/L (≈ 538 µM)
MIC (Cryptococcus neoformans [2]): 62 mg/L (≈ 267 µM)
MIC50 (Cryptococcus neoformans [2]): 15.6 mg/L (≈ 67.2 µM)
MIC80 (Cryptococcus neoformans [2]): 31.2 mg/L (≈ 134 µM)
MFC (Aspergillus fumigatus): 250 mg/L (≈ 1080 µM)
MIC (Aspergillus fumigatus): 125 mg/L (≈ 538 µM)
MFC (Aspergillus flavus): 250 mg/L (≈ 1080 µM)
MIC (Aspergillus flavus): 125 mg/L (≈ 538 µM)
MFC (Aspergillus niger): > 250 mg/L
MIC (Aspergillus niger): 125 mg/L (≈ 538 µM)
MFC (Nannizzia gypsea): 125 mg/L (≈ 538 µM)
MIC (Nannizzia gypsea): 31 mg/L (≈ 133 µM)
MFC (Trichophyton rubrum): 125 mg/L (≈ 538 µM)
MIC (Trichophyton rubrum): 31 mg/L (≈ 133 µM)
MFC [3]: 125 mg/L (≈ 538 µM)
MIC [3]: 31 mg/L (≈ 133 µM)
MIC50 (Candida albicans [4]): 7.8 mg/L (≈ 33.6 µM)
MIC80 (Candida albicans [4]): 15.6 mg/L (≈ 67.2 µM)
MIC50 (Candida albicans [5]): 15.6 mg/L (≈ 67.2 µM)
MIC80 (Candida albicans [5]): 31.2 mg/L (≈ 134 µM)
MIC50 (Candida albicans [6]): 15.6 mg/L (≈ 67.2 µM)
MIC80 (Candida albicans [6]): 15.6 mg/L (≈ 67.2 µM)
MIC50 (Candida albicans [7]): 7.8 mg/L (≈ 33.6 µM)
MIC80 (Candida albicans [7]): 15.6 mg/L (≈ 67.2 µM)
MIC50 (Candida albicans [8]): 15.6 mg/L (≈ 67.2 µM)
MIC80 (Candida albicans [8]): 31.2 mg/L (≈ 134 µM)
MIC80 (Candida albicans [9]): 15.6 mg/L (≈ 67.2 µM)
MIC50 (Nakaseomyces glabratus): 31.2 mg/L (≈ 134 µM)
MIC80 (Nakaseomyces glabratus): 62.5 mg/L (≈ 269 µM)
MIC50 (Candida parapsilosis): 7.8 mg/L (≈ 33.6 µM)
MIC80 (Candida parapsilosis): 31.2 mg/L (≈ 134 µM)
MIC50 (Pichia kudriavzevii): 15.6 mg/L (≈ 67.2 µM)
MIC80 (Pichia kudriavzevii): 31.2 mg/L (≈ 134 µM)
MIC50 (Candida tropicalis): 31.2 mg/L (≈ 134 µM)
MIC80 (Candida tropicalis): 62.5 mg/L (≈ 269 µM)
MIC50 (Cryptococcus neoformans [10]): 7.8 mg/L (≈ 33.6 µM)
MIC80 (Cryptococcus neoformans [10]): 31.2 mg/L (≈ 134 µM)
MIC50 (Cryptococcus neoformans [11]): 7.8 mg/L (≈ 33.6 µM)
MIC80 (Cryptococcus neoformans [11]): 31.2 mg/L (≈ 134 µM)
MIC50 (Cryptococcus neoformans [12]): 3.9 mg/L (≈ 16.8 µM)
MIC80 (Cryptococcus neoformans [12]): 31.2 mg/L (≈ 134 µM)
MIC50 (Cryptococcus neoformans [13]): 7.8 mg/L (≈ 33.6 µM)
MIC80 (Cryptococcus neoformans [13]): 31.2 mg/L (≈ 134 µM)
MIC50 (Cryptococcus neoformans [14]): 7.8 mg/L (≈ 33.6 µM)
MIC80 (Cryptococcus neoformans [14]): 31.2 mg/L (≈ 134 µM)
MIC50 (Cryptococcus neoformans [15]): 3.9 mg/L (≈ 16.8 µM)
MIC80 (Cryptococcus neoformans [15]): 31.2 mg/L (≈ 134 µM)
inhibition at 31.2 µg/mL (Cryptococcus neoformans [16]): 80%
inhibition at 31.2 µg/mL (Candida albicans [17]): 80%
inhibition at 7.8 µg/mL (Candida albicans [18]): 50%
inhibition at 15.6 µg/mL (Candida albicans [19]): 80%
MIC50 (Candida albicans [20]): 7.8 mg/L (≈ 33.6 µM)

— ChEMBL document CHEMBL2157922, “Synthesis and antifungal activity of diverse C-2 pyridinyl and pyridinylvinyl substituted quinolines” (2012)
